Some results are limits rather than exact numbers.

In data set [1] the target is T1, PA-CMG2 interaction (Homo sapiens, UniProt P58335, C175A/R40C).
T1 sequence (P58335 40-217 R40C/C175A): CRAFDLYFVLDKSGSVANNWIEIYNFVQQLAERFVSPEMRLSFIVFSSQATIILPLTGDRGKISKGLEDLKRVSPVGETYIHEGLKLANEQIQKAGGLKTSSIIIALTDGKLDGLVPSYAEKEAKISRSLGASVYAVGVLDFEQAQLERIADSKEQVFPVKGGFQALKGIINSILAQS
Conditions: cited from earlier work.

For data set [2], the target named is T1, PA-CMG2 interaction. Kind of data set: CMG2-PA FRET assay. The following applies: for inhibitory effect on CMG2-PA interaction (in words): FRET assay. The format is binding. The method, boiled down:
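After AF546 dispensing, 32 nM PA-AF488 solution was added and the mix incubated 4 h. Excitation 485 nm; emission 535 and 595 nm. Artifact-filtered Em595/Em535 FRET ratio was converted to % inhibition against an interaction control (100%) and an EDTA no-interaction control (0%).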

Data set [3] has as its system bFGF-induced angiogenesis. Conditions: oral or intraperitoneal administration; cited from earlier work.
Data set [4] concerns EA.hy926 cells. Kind of data set: CellASIC microfluidic chemotactic endothelial cell migration. The format is cell-based. The following applies: Homo sapiens, EA.hy 926, 12 h, read-out: Best fit IC50, chemotactic endothelial cell migration.
The format of data set [5] is in vivo, mice.

Turning to `CCCOC(=O)c1cc(O)c(O)c(O)c1` [propyl gallate], the inhibitory activity entry in data set [1] (concentrations up to 300 μM) was “do not showed any inhibitory activity”.

In the case of `O=C(OC[C@H]1O[C@H](O[C@H]2O[C@H](COC(=O)c3ccc(O)c(O)c3O)[C@@H](OC(=O)c3ccc(O)c(O)c3O)[C@H](OC(=O)c3ccc(O)c(O)c3O)[C@H]2OC(=O)c2ccc(O)c(O)c2O)[C@@H](OC(=O)c2ccc(O)c(O)c2O)[C@@H](OC(=O)c2ccc(O)c(O)c2O)[C@@H]1OC(=O)c1ccc(O)c(O)c1O)c1ccc(O)c(O)c1O` [compound 31, α,α-D-Trehalose octakis(2,3,4-trihydroxybenzoate)], the “inhibitory effect on CMG2-PA interaction (in words)” value (“inhibitory effect” for short) in data set [2] was “did not inhibit CMG2-PA interaction”.

For `O=C(OC[C@H]1O[C@@H](OC(=O)c2cc(O)c(O)c(O)c2)[C@H](OC(=O)c2cc(O)c(O)c(O)c2)[C@@H](OC(=O)c2cc(O)c(O)c(O)c2)[C@@H]1OC(=O)c1cc(O)c(O)c(O)c1)c1cc(O)c(O)c(O)c1` [compound 1, 1,2,3,4,6-penta-O-galloyl-ß-D-glucopyranose], the “angiogenesis in the mouse corneal micropocket assay” value in data set [3] is given as “inhibits angiogenesis”. Moreover, the “IC50 of binding to CMG2” value in data set [1] is recorded as “submicromolar”.

Take `O=C(O[C@@H]1OC[C@@H](OC(=O)c2cc(O)c(O)c(O)c2)[C@@H](OC(=O)c2cc(O)c(O)c(O)c2)[C@H]1OC(=O)c1cc(O)c(O)c(O)c1)c1cc(O)c(O)c(O)c1` [compound 10]: the “inhibitory effect” value in data set [2] is given as “no inhibitory effect”.

On to `O=C(OC[C@H]1O[C@H](O[C@H]2[C@H](OC(=O)c3cc(O)c(O)c(O)c3)[C@@H](OC(=O)c3cc(O)c(O)c(O)c3)[C@H](OC(=O)c3cc(O)c(O)c(O)c3)O[C@@H]2COC(=O)c2cc(O)c(O)c(O)c2)[C@H](OC(=O)c2cc(O)c(O)c(O)c2)[C@@H](OC(=O)c2cc(O)c(O)c(O)c2)[C@@H]1OC(=O)c1cc(O)c(O)c(O)c1)c1cc(O)c(O)c(O)c1` [compound 25, β-D-Maltose octakis(3,4,5-trihydroxybenzoate)], for which, in data set [2], the “inhibitory effect” value is listed as “did not inhibit CMG2-PA interaction”.

As to `O=C(OC[C@@H](OC(=O)c1ccc(O)c(O)c1O)[C@@H]1O[C@H](OC(=O)c2ccc(O)c(O)c2O)[C@H](OC(=O)c2ccc(O)c(O)c2O)[C@H]1OC(=O)c1ccc(O)c(O)c1O)c1ccc(O)c(O)c1O` [compound 15, α-D-Galactofuranose pentakis(2,3,4-trihydroxybenzoate)], in data set [2], the IC50 is > 10 µM.

For the molecule `O=C(O[C@H]1OC[C@@H](OC(=O)c2ccc(O)c(O)c2O)[C@@H](OC(=O)c2ccc(O)c(O)c2O)[C@H]1OC(=O)c1ccc(O)c(O)c1O)c1ccc(O)c(O)c1O` [compound 22, α-D-Ribopiranose tetrakis(2,3,4-trihydroxybenzoate)], the “inhibitory effect” value in data set [2] is “no inhibitory effect”.

Take `O=C(OC[C@H]1O[C@H](O[C@H]2O[C@H](COC(=O)c3cc(O)c(O)c(O)c3)[C@@H](OC(=O)c3cc(O)c(O)c(O)c3)[C@H](OC(=O)c3cc(O)c(O)c(O)c3)[C@H]2OC(=O)c2cc(O)c(O)c(O)c2)[C@@H](OC(=O)c2cc(O)c(O)c(O)c2)[C@@H](OC(=O)c2cc(O)c(O)c(O)c2)[C@@H]1OC(=O)c1cc(O)c(O)c(O)c1)c1cc(O)c(O)c(O)c1` [compound 27, α,α-D-Trehalose octakis(3,4,5-trihydroxybenzoate)]: the “inhibitory effect” value in data set [2] is “did not inhibit CMG2-PA interaction”.

With `O=C(OC[C@H]1O[C@@H](OC(=O)c2cc(O)c(O)c(O)c2)[C@@H](OC(=O)c2cc(O)c(O)c(O)c2)[C@@H](OC(=O)c2cc(O)c(O)c(O)c2)[C@@H]1OC(=O)c1cc(O)c(O)c(O)c1)c1cc(O)c(O)c(O)c1` [compound 8, 1,2,3,4,6-penta-O-galloyl-β-D-mannopyranose], the “affinity for CMG2 relative to the glucose prototype PGG” value in data set [2] (FRET based binding assay) is listed as “up to 10 x”. Moreover, the IC50 in data set [4] was 0.365 ± 0.129 µM. In addition, the weight loss entry in data set [5] (10 mg/kg intraperitoneally, compared to vehicle-treated control animals) is given as “no significant weight loss”. For the same molecule, the “signs of toxicity (weight loss, hunched posture, behavioral abnormalities)” value in data set [5] (treated mice) is “no obvious signs of toxicity”.

Take `O=C(O[C@@H]1OC[C@@H](OC(=O)c2ccc(O)c(O)c2O)[C@@H](OC(=O)c2ccc(O)c(O)c2O)[C@H]1OC(=O)c1ccc(O)c(O)c1O)c1ccc(O)c(O)c1O` [compound 23, β-D-Ribopiranose tetrakis(2,3,4-trihydroxybenzoate)]: the “inhibitory effect” value in data set [2] is “no inhibitory effect”.

The values are drawn from publication PMC8859974 (Journal of medicinal chemistry, 2019).
